Key:
[1] = Inhibition of Mycobacterium tuberculosis recombinant riboflavin synthase at enzyme-substrate-inhibitor complex state after 30 mins by fluorescence assay
Summary of the method: (§1)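 Recombinant M. tuberculosis riboflavin synthase (1 μM) in 100 mM Tris-HCl pH 7.0, 100 mM NaCl, 5 mM DTT, 2% DMSO. 6,7-Dimethyl-8-ribityllumazine substrate was varied 3–60 μM and inhibitor 0–200 μM. Reactions were started with substrate. Riboflavin formation was monitored at 470 nm for 30 min at 27 °C. Velocity–substrate data for all inhibitor levels were fitted by nonlinear regression to alternative inhibition models.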

[2] = Inhibition of Mycobacterium tuberculosis recombinant riboflavin synthase at […] state after 30 mins by fluorescence assay; summary of the method: as §1
[3] = biological target: T1, 6,7-dimethyl-8-ribityllumazine synthase (Mycobacterium tuberculosis, UniProt P9WHE9); assay: Inhibition of Mycobacterium tuberculosis recombinant lumazine synthase at enzyme-inhibitor complex state after 30 mins by fluorescence assay
T1 sequence (P9WHE9 whole entry): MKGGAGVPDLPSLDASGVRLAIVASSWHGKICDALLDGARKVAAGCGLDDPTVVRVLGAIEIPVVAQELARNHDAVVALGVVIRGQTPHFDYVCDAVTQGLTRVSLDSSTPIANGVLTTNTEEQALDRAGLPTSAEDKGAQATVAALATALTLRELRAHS
Summary of the method: (§2)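 Recombinant M. tuberculosis lumazine synthase (2 μM) in 100 mM Tris-HCl pH 7.0, 100 mM NaCl, 5 mM DTT, 2% DMSO. Dihydroxybutanone phosphate was fixed at 100 μM, pyrimidinedione substrate varied 3–100 μM, and inhibitor 0–200 μM. Reactions were started with the pyrimidinedione substrate. Lumazine formation was read at 408 nm for 30 min at 27 °C. Velocity–substrate data were fitted by nonlinear regression to alternative inhibition models.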

[4] = biological target: T1, 6,7-dimethyl-8-ribityllumazine synthase; assay: Inhibition of Mycobacterium tuberculosis recombinant lumazine synthase at enzyme-substrate-inhibitor complex state after 30 mins by fluorescence assay; summary of the method: as §2

Compound | Ki [1] | Ki [2] | Ki [3] | Ki [4]
O=C1Nc2ccc(S(=O)(=O)NCCCCC(F)(F)P(=O)(O)O)c3cccc1c23 | > 1000 µM | 4.1 µM | 832 µM | 518 µM
O=C1Nc2ccc(S(=O)(=O)NCCOP(=O)(O)O)c3cccc1c23 |  |  | 260 µM | 
O=C1Nc2ccc(S(=O)(=O)NCCCOP(=O)(O)O)c3cccc1c23 |  |  | 99 µM | 
O=C1Nc2ccc(S(=O)(=O)NCCCCOP(=O)(O)O)c3cccc1c23 |  |  | 38 µM | 
O=C1Nc2ccc(S(=O)(=O)NCCCCCCOP(=O)(O)O)c3cccc1c23 | 898 µM | 9.8 µM |  | 723 µM
CCOC(=O)C(=O)Nc1c(Cl)[nH]c(=O)[nH]c1=O |  |  | 832 µM | 
O=C(O)CNS(=O)(=O)c1ccc2c3c(cccc13)C(=O)N2 |  |  | 70 µM | 
